Results: ChEMBL document CHEMBL2177000, “Pharmacokinetic optimization of class-selective histone deacetylase inhibitors and identification of associated candidate predictive biomarkers of hepatocellular carcinoma tumor response” (J Med Chem, 2012)
pIC50: −log10 of the molar value. Each block holds one compound with its values, some of them ahead of it. The source made the active and inactive calls. The rule behind the calls is not given here.

Columns and labels:
Mus musculus [1] = assay: AUC in BALB/C mouse at 10 mg/kg, po or 2 mg/kg, iv by LC-MS/MS method; format: ADME, organism-based, Plasma; settings: in vivo
Outline: (§1)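 Female-unspecified BALB/C nude mice (15−20 g, N = 16 per arm); iv bolus 2 mg/kg in 5% DMSO/40% PEG400/55% saline and/or oral gavage 10 mg/kg as 0.445% microcrystalline cellulose microsuspension. Blood sampled at nine (iv) or eight (po) time points into sodium heparin tubes; plasma by LC-MS/MS; noncompartmental analysis.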

Mus musculus [2] = assay: Half life in BALB/C mouse at 10 mg/kg, po or 2 mg/kg, iv by LC-MS/MS method; format: ADME, organism-based; settings: in vivo; outline: as §1
Mus musculus [3] = assay: Tmax in BALB/C mouse at 10 mg/kg, po or 2 mg/kg, iv by LC-MS/MS method; format: ADME, organism-based; settings: in vivo
Outline: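 Single-dose PK: iv bolus 2 mg/kg in 5% DMSO/40% PEG400/55% saline and/or oral gavage 10 mg/kg as 0.445% microcrystalline cellulose microsuspension; BALB/C nude mice (15−20 g, N = 16 per arm) or male Sprague−Dawley rats (250 ± 20 g, N = 3). Blood at eight (po) or nine (iv) time points into sodium heparin, plasma by LC-MS/MS, noncompartmental analysis.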

SK-HEP1 = format: functional, Homo sapiens
Bel-7402 = format: functional, Homo sapiens
BEL-7404 = assay: Antitumor activity against human BEL-7404 cells xenografted in BALB/C mouse assessed as tumor growth inhibition at 100 mg/kg, po administered every other day for 4 weeks; settings: BEL-7404, po, 672 h, read-out: TGI
SMMC-7721 = assay: Induction of apoptosis in human SMMC-7721 cells assessed as necrotic cell level at 5 uM incubated for 48 hrs by FITC/Annexin V staining based flow cytometry (reference value: 2.31%)
Mus musculus [4] = assay: Reactivation of SPINT2 gene expression in treatment responding human hepatocellular carcinoma patient tumor xenografted in BALB/C mouse at 100 mg/kg, po administered every other day for 4 weeks; format: functional, organism-based; design: dose 100 mg/kg
Outline: (§2)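 Patient HCC tumor fragments (3 × 3 × 3 mm3) implanted subcutaneously in female BALB/c nu/nu mice; at ~200 (150−250) mm3 dosed orally Q2D 100 mpk in 15% Kleptose pH 4.5 tartaric buffer for about four weeks. Tumor RNA (TRIzol, DNase I) run on 22-gene qRT-PCR array, normalized to GAPDH/β-glucuronidase by ΔCt, fold change versus day 0.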

Mus musculus [5] = assay: Inhibition of Class 1 histone deacetylase in treatment responding human hepatocellular carcinoma patient tumor xenografted in BALB/C mouse assessed as induction of histone H3 acetylation at 100 mg/kg, po administered every other day for 4 weeks by immunohistochemistry; format: functional, organism-based; design: dose 100 mg/kg
Outline: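 Patient-derived HCC xenografts in female nude mice given 100 mpk Q2D PO (15% Kleptose, pH 4.5 tartaric buffer); single dose on last day, tumors harvested 0 to 24 h post-dose. Paraffin sections, citrate pH 6.0 antigen retrieval, anti-Ac-H3 (Lys9) 1:200 overnight 4 °C, HRP/DAB; scored 0−3 independently by two pathologists.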

Mus musculus [6] = assay: Down-regulation of WNT5A gene expression in human hepatocellular carcinoma patient tumor xenografted in BALB/C mouse at 100 mg/kg, po administered every other day for 4 weeks by […]; format: functional, organism-based; design: dose 100 mg/kg
Outline: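 Patient-derived HCC xenografts dosed 100 mpk Q2D PO; tumor total RNA (TRIzol, DNase I treated, column-purified) run on a customized 22-gene qRT-PCR array; ΔCt against mean of GAPDH and β-glucuronidase, fold-change relative to day 0 (pre-treatment).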

Mus musculus [7] = assay: Up-regulation of CDKN2A gene expression in human hepatocellular carcinoma patient tumor xenografted in BALB/C mouse at 100 mg/kg, po administered every other day for 4 weeks by […]; format: functional, organism-based; design: dose 100 mg/kg; outline: as §2
Mus musculus [8] = assay: Up-regulation of RASSF1 gene expression in human hepatocellular carcinoma patient tumor xenografted in BALB/C mouse at 100 mg/kg, po administered every other day for 4 weeks by […]; format: functional, organism-based; design: dose 100 mg/kg; outline: as §2
Mus musculus [9] = assay: Up-regulation of TIMP3 gene expression in human hepatocellular carcinoma patient tumor xenografted in BALB/C mouse at 100 mg/kg, po administered every other day for 4 weeks by […]; format: functional, organism-based; design: dose 100 mg/kg; outline: as §2
Mus musculus [10] = assay: Up-regulation of THBS1 gene expression in human hepatocellular carcinoma patient tumor xenografted in BALB/C mouse at 100 mg/kg, po administered every other day for 4 weeks by […]; format: functional, organism-based; design: dose 100 mg/kg; outline: as §2
Mus musculus [11] = assay: Up-regulation of FN1 gene expression in human hepatocellular carcinoma patient tumor xenografted in BALB/C mouse at 100 mg/kg, po administered every other day for 4 weeks by […]; format: functional, organism-based; design: dose 100 mg/kg; outline: as §2
Mus musculus [12] = assay: Up-regulation of CTGF gene expression in human hepatocellular carcinoma patient tumor xenografted in BALB/C mouse at 100 mg/kg, po administered every other day for 4 weeks by […]; format: functional, organism-based; design: dose 100 mg/kg; outline: as §2
SGC-7901 [13] = assay: Inhibition of Class 1 histone deacetylase in human SGC7901 cells assessed as histone H3 acetylation at 0.6 to 5 uM incubated for 24 hrs by Western blot method; format: cell-based
Outline: (§3)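 SGC-7901 cells (1 × 10^6) seeded overnight, treated 24 h at indicated concentrations; lysed on ice with protease inhibitor, 15 000 g supernatant; 30 μg protein by SDS-PAGE, nitrocellulose, antibody probing for acetylated histone H3 and p21, ECL detection.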

SGC-7901 [14] = assay: Inhibition of Class 1 histone deacetylase in human SGC7901 cells assessed as […] at 0.6 to 5 uM incubated for 24 hrs by Western blot method; format: cell-based; outline: as §3
Mus musculus [15] = assay: Inhibition of Class 1 histone deacetylase in human Bel7404 cells xenografted BALB/C mouse assessed as induction of histone H3 acetylation at 50 mg/kg, po qd for 4 weeks by Western blot method; settings: Bel-7404
Mus musculus [16] = assay: Inhibition of Class 1 histone deacetylase in human Bel7404 cells xenografted BALB/C mouse assessed as induction of histone H3 acetylation at 100 mg/kg, po administered every other day for 4 weeks by Western blot method; settings: Bel-7404
Cytochrome P450 2D6 = Cytochrome P450 2D6 (Homo sapiens, UniProt P10635); assay: Inhibition of CYP2D6 in human liver microsomes in presence of NADPH by LC-MS/MS method; format: ADME, Microsome
Sequence of Cytochrome P450 2D6 (P10635 whole entry): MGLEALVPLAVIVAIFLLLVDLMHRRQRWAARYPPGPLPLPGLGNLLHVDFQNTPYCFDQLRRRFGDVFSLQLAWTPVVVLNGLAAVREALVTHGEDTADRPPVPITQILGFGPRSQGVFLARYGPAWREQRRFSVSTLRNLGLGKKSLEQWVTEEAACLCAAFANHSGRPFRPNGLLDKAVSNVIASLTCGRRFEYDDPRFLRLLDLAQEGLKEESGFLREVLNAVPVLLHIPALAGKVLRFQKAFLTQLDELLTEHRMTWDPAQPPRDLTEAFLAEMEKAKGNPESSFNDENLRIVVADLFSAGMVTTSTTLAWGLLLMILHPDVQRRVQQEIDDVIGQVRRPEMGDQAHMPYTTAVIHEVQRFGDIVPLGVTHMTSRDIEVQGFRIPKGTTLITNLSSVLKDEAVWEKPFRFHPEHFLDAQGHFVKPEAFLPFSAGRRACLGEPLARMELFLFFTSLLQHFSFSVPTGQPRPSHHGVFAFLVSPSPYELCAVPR

[17] = Clearance in mouse liver microsomes at 1 uM incubated for 10 mins by LC-MS/MS method; format: ADME, Microsome
Outline: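 Liver microsomes (human or mouse, 0.5 mg/mL) in 100 mM potassium phosphate pH 7.4 with 1 μM compound, prewarmed 10 min at 37 °C, started with NADPH (10 mM); stopped at 0, 3, 6, 9, 15, 30 min with ice-cold methanol containing tolbutamide internal standard; LC-MS/MS. Hepatic clearance (mL/min/kg) calculated from intrinsic clearance.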

AUC (Mus musculus [1]): 6316 ng·h/mL | t1/2 (Mus musculus [2]): 3.4 h | Tmax (Mus musculus [3]): 0.25 h | GI90 (SK-HEP1): 2.5 µM | GI90 (Bel-7402): 1.2 µM
Compound: CN1C[C@H](C(=O)Nc2ccc(Cl)cc2)[C@@H](c2ccc(/C=C/C(=O)Nc3ccccc3N)cc2)C1 [listing 1 of 2 here]
inhibition in vivo at 100 mg/kg (BEL-7404): > 60% | Activity (SMMC-7721): 15.41%

Compound: CN1C[C@H](C(=O)Nc2ccc(Cl)cc2)[C@@H](c2ccc(/C=C/C(=O)Nc3ccccc3N)cc2)C1 [listing 2 of 2 here]
Activity (Mus musculus [4]): Active | inhibition (Mus musculus [5]): Active | Activity (Mus musculus [6]): Active | Activity (Mus musculus [7]): inactive | Activity (Mus musculus [8]): inactive | Activity (Mus musculus [9]): Active | Activity (Mus musculus [10]): Active | Activity (Mus musculus [11]): Active | Activity (Mus musculus [12]): Active | inhibition (SGC-7901 [13]): Dose-dependent effect | inhibition (SGC-7901 [14]): Dose-dependent effect | inhibition (Mus musculus [15]): Active | inhibition (Mus musculus [16]): Active

pIC50 (Cytochrome P450 2D6): 5.05 | CLhep predicted at 1 µM [17]: 36 mL/min/kg
Compound: CN1C[C@H](C(=O)Nc2ccc(Cl)cc2)[C@@H](c2ccc(/C=C/C(=O)Nc3ccccc3N)cc2F)C1 (racemic)
